Consider 3 compounds from PMC4153963 (Drugs in R&D, 2014).

Data set [1] is classed as in vivo, human (healthy adult subjects). As to conditions: for K el: omeprazole 40 mg/day, mean (SD), n = 28.
The nature of another data set: Safety assessments. The class given is in vivo, human (healthy adult subjects). As to conditions: healthy subjects. Summed up: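 Open-label single-centre phase I crossover, healthy adults. Oral H+/K+ ATPase inhibitor 40-mg delayed-release capsule once daily, 1 h before breakfast, days 1–7 and 19–25. Omega-3 ethyl ester 4 g/day as two 1-g capsules twice daily with or after meals, days 12–29. Monitored adverse events, chemistry, hematology, urinalysis, blood pressure, heart rate, respiratory rate, oral temperature and physical examinations.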

For data set [2] the following is noted: healthy subjects; cited from earlier work.
For data set [3] the following is noted: cited from earlier work.
The next data set deals with CYP2C9. As to conditions: IPE 4 g/day; cited from earlier work.
Data set [4] has as its target cytochrome P450 (CYP) 2C19 (Homo sapiens, UniProt P33261). The data set can be described thus: Drug-drug interaction of IPE with omeprazole, a CYP2C19 substrate. Format: in vivo, human (healthy adult subjects). Conditions: IPE 4 g/day at steady state, omeprazole 40 mg/day.
For a further data set, the system named is serum TG levels. As to conditions: IPE 4 g/day, MARINE and ANCHOR studies; cited from earlier work.
Another data set has as its system CYP2C8. As to conditions: IPE 4 g/day; cited from earlier work.
Another data set has as its system CYP3A4. As to conditions: IPE 4 g/day; cited from earlier work.

“Also recorded” adds a separate entry of the source. Where two headings read alike, the source gives them in different places.

Sequence of cytochrome P450 (CYP) 2C19 (P33261 whole entry): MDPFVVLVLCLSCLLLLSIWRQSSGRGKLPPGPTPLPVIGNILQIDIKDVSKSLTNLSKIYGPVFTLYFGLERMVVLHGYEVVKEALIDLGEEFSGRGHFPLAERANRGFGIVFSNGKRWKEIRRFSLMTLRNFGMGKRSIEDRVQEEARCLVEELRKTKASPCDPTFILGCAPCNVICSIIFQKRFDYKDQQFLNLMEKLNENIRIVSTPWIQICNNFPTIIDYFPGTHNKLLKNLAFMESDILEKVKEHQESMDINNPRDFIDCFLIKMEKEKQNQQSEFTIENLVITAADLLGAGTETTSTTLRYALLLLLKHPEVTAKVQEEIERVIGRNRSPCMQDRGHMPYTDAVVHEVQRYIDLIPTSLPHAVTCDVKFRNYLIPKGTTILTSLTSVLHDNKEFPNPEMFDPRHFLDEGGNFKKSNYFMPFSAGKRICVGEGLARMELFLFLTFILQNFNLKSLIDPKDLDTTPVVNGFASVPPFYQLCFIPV

By AUC(0-t) is commonly meant exposure summed from dosing to a finite time, without extrapolation to infinity. Lower therefore signals less exposure. In the case of `COc1ccc2[nH]c([S+]([O-])Cc3ncc(C)c(OC)c3C)nc2c1` (centres unmarked) [Omeprazole], the AUC(0-t) in data set [1] (human, plasma, po, 40 mg/day) is 3610 ng·h/mL. Moreover, the values for the K el in data set [1] (with icosapent ethyl 4 g/day (day 25)) and in data set [1] (without IPE (day 7)) were 0.62 (0.26) L/h and 0.56 (0.22) L/h, respectively. Also, the “Tolerability of omeprazole alone” value in “Safety assessments” (omeprazole 40 mg/day) is reported as “well tolerated”. Moreover, the Elimination half-life in data set [2] is 30 to 60 min.

Turning to `CC/C=C\C/C=C\C/C=C\C/C=C\C/C=C\CCCC(=O)O` [EPA, eicosapentaenoic acid], in data set [3], the “Unesterified fraction of total EPA in plasma” value was less than 1%. Further, in data set [3] (following oral dosing of IPE), the “Time to peak plasma concentrations of EPA” value was “approximately 5 h”.

For `CC/C=C\C/C=C\C/C=C\C/C=C\C/C=C\CCCC(=O)OCC` [IPE, eicosapentaenoic acid ethyl ester], the “Effect of IPE on AUC or C max of warfarin (CYP2C9 substrate)” value in the data set with CYP2C9 was “did not display a significant effect”. For the same compound, the “Effect of IPE on AUC0–24 and C max of omeprazole (CYP2C19 substrate)” value in data set [4] is listed as “did not significantly change; also recorded: did not inhibit”. Also, the “Safety and tolerability of co-administration of IPE with omeprazole” value in the data set “Safety assessments” (IPE 4 g/day with omeprazole 40 mg/day) is “safe and well tolerated”. In the data set with serum TG levels, the “Effect on LDL-C levels” value was “without significantly increasing” and the “Effect on serum TG levels” value is “significantly reduce”. The “Effect of IPE on AUC or C max of rosiglitazone (CYP2C8 substrate)” value with CYP2C8 is on record as “did not display a significant effect”. In addition, the “Effect of IPE on AUC or C max of atorvastatin (CYP3A4 substrate)” value in the data set on CYP3A4 was “did not display a significant effect”.
